# From paper PMC5253108 (European journal of medicinal chemistry, 2016)
# Read-outs that look alike come from different tables or passages of the source.
# Legend:
# [1] = In vitro liver microsomal stability; format: in vitro ADME, mouse
# HEK293 kidney cells = format: cell-based; settings: 48 hours, Cell-Titer Glo
# HepG2 liver cells = assay: In vitro cytotoxicity, Cell-Titer Glo viability, HepG2; format: cell-based; settings: 48 hours
# [2] = system: BEAS2B lung epithelial cells; assay: In vitro cytotoxicity, Cell-Titer Glo viability, BEAS2B; format: cell-based; settings: 48 hours
# [3] = system: guinea pig tracheal rings; settings: cited from earlier work
# [4] = system: ovalbumin (S/C) BALB/c mice; settings: given repeatedly over five days; listed as ethyl ester of XHE-III-74; cited from earlier work
# Swiss Webster mice [5] = settings: cited from earlier work
# [6] = mouse, cited from earlier work
# [7] = In vitro liver microsomal stability; format: in vitro ADME; settings: for remaining at 1 h: human
# rats = assay: Sensorimotor impairment in rats; format: in vivo, rat; settings: 15 mg/kg, unpublished results
# [8] = system: murine house dust mite model of asthma; settings: cited from earlier work
# airway smooth muscle = settings: cited from earlier work
# mice = settings: aerosol delivery in mice; cited from earlier work
# [9] = Pharmacokinetic study in mice; format: in vivo, mouse
# airway eosinophilia = settings: cited from earlier work
# Swiss Webster mice [10] = assay: Rotarod assay of sensorimotor coordination in mice; settings: 40 mg/kg i.p., Swiss Webster mice, 10, 30 and 60 min
# [11] = Solubility in rotarod vehicle; settings: 50% PBS, 40% propylene glycol, 10% DMSO; for 40 mg/kg i.p. dosing
# [12] = Solubility at 10 µM in PBS with 1% DMSO; format: physicochemical; settings: aqueous buffer, kinetic from dmso stock
# α4β3γ2 GABAAR = α4β3γ2 GABAAR (Homo sapiens, UniProt P18507+P48169); assay: GABA induced current potentiation, α4β3γ2 GABAAR; format: biochemical; settings: 1 µM compound, GABA EC20 concentration
# α4β3γ2 GABAAR, sequence (P48169 36-554): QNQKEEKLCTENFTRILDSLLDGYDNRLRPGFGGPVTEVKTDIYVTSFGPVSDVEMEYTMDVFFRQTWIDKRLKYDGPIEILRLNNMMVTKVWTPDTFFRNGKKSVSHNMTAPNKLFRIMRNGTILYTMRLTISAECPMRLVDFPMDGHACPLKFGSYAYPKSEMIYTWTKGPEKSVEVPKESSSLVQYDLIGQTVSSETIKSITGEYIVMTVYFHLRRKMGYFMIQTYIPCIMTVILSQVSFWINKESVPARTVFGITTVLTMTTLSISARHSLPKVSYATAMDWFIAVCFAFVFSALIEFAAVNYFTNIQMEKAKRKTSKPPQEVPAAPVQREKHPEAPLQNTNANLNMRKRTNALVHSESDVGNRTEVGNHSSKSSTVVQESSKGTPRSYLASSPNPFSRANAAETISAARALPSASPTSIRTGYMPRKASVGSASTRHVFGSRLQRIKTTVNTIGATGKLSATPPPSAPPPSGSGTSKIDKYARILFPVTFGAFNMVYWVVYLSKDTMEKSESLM
# α4β3γ2 GABAAR, sequence (P28472 26-473 partner): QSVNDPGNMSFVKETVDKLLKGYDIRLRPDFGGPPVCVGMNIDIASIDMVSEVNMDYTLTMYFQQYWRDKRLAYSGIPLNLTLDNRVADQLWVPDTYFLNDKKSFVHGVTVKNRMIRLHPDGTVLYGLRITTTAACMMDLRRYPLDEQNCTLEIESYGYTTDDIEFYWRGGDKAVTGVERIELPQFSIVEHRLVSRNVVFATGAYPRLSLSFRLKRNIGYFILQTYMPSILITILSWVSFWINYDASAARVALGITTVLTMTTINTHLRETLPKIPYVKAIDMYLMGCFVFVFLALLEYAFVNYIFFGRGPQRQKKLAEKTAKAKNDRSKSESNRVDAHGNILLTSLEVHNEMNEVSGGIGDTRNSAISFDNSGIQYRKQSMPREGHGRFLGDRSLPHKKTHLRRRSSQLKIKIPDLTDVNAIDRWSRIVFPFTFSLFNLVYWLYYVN
# α4β3γ2 GABAAR, sequence (P18507 40-475): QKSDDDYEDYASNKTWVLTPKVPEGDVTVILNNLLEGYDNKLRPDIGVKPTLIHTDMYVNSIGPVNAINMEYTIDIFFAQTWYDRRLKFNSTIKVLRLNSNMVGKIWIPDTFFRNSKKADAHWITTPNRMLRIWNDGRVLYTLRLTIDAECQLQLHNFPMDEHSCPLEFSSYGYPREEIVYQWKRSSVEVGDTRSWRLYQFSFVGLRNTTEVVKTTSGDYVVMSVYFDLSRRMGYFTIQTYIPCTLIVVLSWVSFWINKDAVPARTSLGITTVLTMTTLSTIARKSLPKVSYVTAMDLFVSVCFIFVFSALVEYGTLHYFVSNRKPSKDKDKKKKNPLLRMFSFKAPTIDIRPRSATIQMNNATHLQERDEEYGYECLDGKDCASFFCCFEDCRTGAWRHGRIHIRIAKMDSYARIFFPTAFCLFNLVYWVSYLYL
# [13] = system: guinea pig tracheal rings; settings: 50 µM compound, substance P contracted rings
# [14] = system: ovalbumin (S/C) BALB/c mice; format: in vivo, mouse; settings: 40 mg/kg i.p. for 5 days, 12.5 mg/ml methacholine challenge, p<0.05
# Summary of the method: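 BALB/c mice were sensitized by ovalbumin injections (2 mg/kg/d in 2 mg alum, days 0, 7, 14) and challenged intranasally with ovalbumin (1.6 mg/kg/d, days 23–27); controls were saline-challenged. Test compound was given i.p. twice daily during the challenge period. Conscious mice had non-invasive sRaw measured after 1 min aerosolized PBS or methacholine (1.56–12.5 mg/mL), averaged over 3 min. Analysis used two-way repeated-measures ANOVA with Bonferroni post-test.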
smiles,measurement,setting,value
CCOC(=O)c1ncn2c1[C@@H]1CCCN1C(=O)c1cc(OC)ccc1-2 [Compound 5],loss at 1 h in mouse liver microsomes,[1],less than 20%
same,Toxicity in HEK293 (Kidney) LD50,HEK293 kidney cells,>400 µM
same,Toxicity in HEPG2 (Liver) LD50,HepG2 liver cells,>400 µM
same,Toxicity in BEAS 2B (Lung) LD50,[2],>400 µM
same,airway muscle constriction caused by substance P,[3],significantly reduced airway muscle constriction
same,airway hyperresponsiveness in ovalbumin S/C asthma model,[4],reduced airway hyperresponsiveness
same,sensorimotor impairment on rotarod,Swiss Webster mice [5]; published previously,weakly induced sensorimotor impairment
same,AUC for lung exposure,"[6]; same dose as 16, lung",4516 ng·min/mL
same,t1/2,[6]; same dose as 16,16.3 min
"COc1ccc2c(c1)C(=O)N1CCC[C@H]1c1c(C(=O)OC(C)(C)C)ncn1-2 [Compound 7, (S)-tert-Butyl-7-methoxy-9-oxo-11,12,13,13a-tetrahydro-9H-benzo[e]imidazo[5,1-c]pyrrolo[1,2-a][1,4]diazepine-1-carboxylate]",stability in the presence of human liver microsomes,[7]; liver microsomes,stable
same,Toxicity in HEK293 (Kidney) LD50,HEK293 kidney cells,>100 µM
same,Toxicity in HEPG2 (Liver) LD50,HepG2 liver cells,>400 µM
same,Toxicity in BEAS 2B (Lung) LD50,[2],>200 µM
same,sensorimotor impairment in rats,rats,induced sensorimotor impairment
same,airway muscle constriction caused by substance P,[3],significantly reduced airway muscle constriction
same,airway resistance in murine house dust mite model,[8],reduced airway resistance
same,relaxation of pre-contracted airway smooth muscle,airway smooth muscle,relaxed pre-contracted airway smooth muscle
same,airway hyperresponsiveness after aerosol delivery,mice,reduces airway hyperresponsiveness
"COc1ccc2c(c1)C(=O)N1CCC[C@H]1c1c(C(=O)O)ncn1-2 [Compound 9, (S)-7-Methoxy-9-oxo-11,12,13,13a-tetrahydro-9H-benzo[e]imidazo[5,1-c]pyrrolo[1,2-a][1,4]di-azepine-1-carboxylic acid]",remaining at 1 h,[7]; liver microsomes,< 80%
same,Toxicity in HEK293 (Kidney) LD50,HEK293 kidney cells,>400 µM
same,Toxicity in HEPG2 (Liver) LD50,HepG2 liver cells,>400 µM
same,Toxicity in BEAS 2B (Lung) LD50,[2],>400 µM
same,metabolite in blood samples,"[9]; after 5 mg/kg i.p. of 16, mouse blood",not detected in any blood samples
same,airway muscle constriction caused by substance P,[3],significantly reduced airway muscle constriction
same,airway eosinophilia,airway eosinophilia,decreased airway eosinophilia
same,airway eosinophilia,airway eosinophilia; listed as XHE-III-74A,significantly reduced airway eosinophilia
same,CNS effects,Swiss Webster mice [5],no CNS effects
[2H]C([2H])([2H])Oc1ccc2c(c1)C(=O)N1CCC[C@H]1c1c(C(=O)OC)ncn1-2 [Compound 10a],metabolically converted after one hour,"[1]; after one hour, corresponds to mouse liver microsome values of Table 1",15%
same,loss at 1 h in mouse liver microsomes,[1],less than 20%
same,Toxicity in HEK293 (Kidney) LD50,HEK293 kidney cells,>400 µM
same,Toxicity in HEPG2 (Liver) LD50,HepG2 liver cells,>400 µM
same,Toxicity in BEAS 2B (Lung) LD50,[2],>400 µM
same,sensorimotor impairment on rotarod,Swiss Webster mice [10],most severe motor impairment
"COc1ccc2c(c1)C(=O)N1CCC[C@H]1c1c(C(=O)OCC(C)C)ncn1-2 [Compound 11, (S)-Isobutyl-7-methoxy-9-oxo-11,12,13,13a-tetrahydro-9H-benzo[e]imidazo[5,1-c]pyrrolo[1,2-a][1,4]diazepine-1-carboxylate]",remaining at 1 h,[7]; microsomes,< 80%
same,Toxicity in HEK293 (Kidney) LD50,HEK293 kidney cells,>100 µM
same,Toxicity in HEPG2 (Liver) LD50,HepG2 liver cells,>200 µM
same,Toxicity in BEAS 2B (Lung) LD50,[2],>200 µM
same,solubility in the vehicle,[11],not soluble in the vehicle
[2H]C([2H])([2H])Oc1ccc2c(c1)C(=O)N1CCC[C@H]1c1c(C(=O)OCC(C)C)ncn1-2 [Compound 11a],remaining at 1 h,[7]; microsomes,< 80%
same,Toxicity in HEK293 (Kidney) LD50,HEK293 kidney cells,>100 µM
same,Toxicity in HEPG2 (Liver) LD50,HepG2 liver cells,>200 µM
same,Toxicity in BEAS 2B (Lung) LD50,[2],>200 µM
same,sensorimotor impairment on rotarod,Swiss Webster mice [10],most severe motor impairment
COc1ccc2c(c1)C(=O)N1CCC[C@H]1c1c(C(=O)OC(C(F)(F)F)C(F)(F)F)ncn1-2 [Compound 12],Toxicity in HEK293 (Kidney) LD50,HEK293 kidney cells,>200 µM
same,Toxicity in HEPG2 (Liver) LD50,HepG2 liver cells,>400 µM
same,Toxicity in BEAS 2B (Lung) LD50,[2],>400 µM
same,solubility,[12],< 10 µM
same,solubility in the vehicle,[11],not soluble in the vehicle
[2H]C([2H])([2H])Oc1ccc2c(c1)C(=O)N1CCC[C@H]1c1c(C(=O)OC(C(F)(F)F)C(F)(F)F)ncn1-2 [Compound 12a],remaining at 1 h,[7]; microsomes,< 80%
same,Toxicity in HEK293 (Kidney) LD50,HEK293 kidney cells,>200 µM
same,Toxicity in HEPG2 (Liver) LD50,HepG2 liver cells,>400 µM
same,Toxicity in BEAS 2B (Lung) LD50,[2],>400 µM
same,solubility in the vehicle,[11],not soluble in the vehicle
CCSC(=O)c1ncn2c1[C@@H]1CCCN1C(=O)c1cc(OC)ccc1-2 [Compound 13],Toxicity in HEK293 (Kidney) LD50,HEK293 kidney cells,>100 µM
same,Toxicity in HEPG2 (Liver) LD50,HepG2 liver cells,>100 µM
same,Toxicity in BEAS 2B (Lung) LD50,[2],>100 µM
same,solubility,[12],< 10 µM
same,solubility in the vehicle,[11],not soluble in the vehicle
[2H]C([2H])([2H])Oc1ccc2c(c1)C(=O)N1CCC[C@H]1c1c(C(=O)SCC)ncn1-2 [Compound 13a],Toxicity in HEK293 (Kidney) LD50,HEK293 kidney cells,>100 µM
same,Toxicity in HEPG2 (Liver) LD50,HepG2 liver cells,>100 µM
same,Toxicity in BEAS 2B (Lung) LD50,[2],>100 µM
same,solubility,[12],< 10 µM
same,solubility in the vehicle,[11],not soluble in the vehicle
COc1ccc2c(c1)C(=O)N1CCC[C@H]1c1c(C(=O)SC(C)(C)C)ncn1-2 [Compound 14],Toxicity in HEK293 (Kidney) LD50,HEK293 kidney cells,18.8 ± 2.4 µM
same,Toxicity in HEPG2 (Liver) LD50,HepG2 liver cells,>100 µM
same,Toxicity in BEAS 2B (Lung) LD50,[2],>100 µM
same,solubility,[12],< 10 µM
same,solubility in the vehicle,[11],not soluble in the vehicle
[2H]C([2H])([2H])Oc1ccc2c(c1)C(=O)N1CCC[C@H]1c1c(C(=O)SC(C)(C)C)ncn1-2 [Compound 14a],Toxicity in HEK293 (Kidney) LD50,HEK293 kidney cells,16.8 ± 2.0 µM
same,Toxicity in HEPG2 (Liver) LD50,HepG2 liver cells,>100 µM
same,Toxicity in BEAS 2B (Lung) LD50,[2],>100 µM
same,solubility,[12],< 10 µM
same,solubility in the vehicle,[11],not soluble in the vehicle
COc1ccc2c(c1)C(=O)N1CCC[C@H]1c1c(C(=O)N(C)C)ncn1-2 [Compound 16],loss at 1 h in mouse liver microsomes,[1],less than 20%
same,Toxicity in HEK293 (Kidney) LD50,HEK293 kidney cells,>400 µM
same,Toxicity in HEPG2 (Liver) LD50,HepG2 liver cells,>400 µM
same,Toxicity in BEAS 2B (Lung) LD50,[2],>400 µM
same,"potentiation of GABA induced current, α4β3γ2 GABAAR",α4β3γ2 GABAAR,319%
same,time to airway smooth muscle relaxation effect,[13],≤ 15 min
same,"specific airway resistance (sRAW) vs vehicle, 5 day treatment",[14],significant reduction in sRAW
same,blood brain barrier penetration,"[9]; mouse, 5 mg/kg i.p.",did penetrate the blood brain barrier
same,AUC,"[9]; mouse, lung, ip, 5 mg/kg",12.7 ng·h/mL
same,sensorimotor impairment on rotarod,Swiss Webster mice [10],did not induce sensorimotor impairment
[2H]C([2H])([2H])Oc1ccc2c(c1)C(=O)N1CCC[C@H]1c1c(C(=O)N(C)C)ncn1-2 [Compound 16a],loss at 1 h in mouse liver microsomes,[1],less than 20%
same,Toxicity in HEK293 (Kidney) LD50,HEK293 kidney cells,>400 µM
same,Toxicity in HEPG2 (Liver) LD50,HepG2 liver cells,>400 µM
same,Toxicity in BEAS 2B (Lung) LD50,[2],>400 µM
same,sensorimotor impairment on rotarod,Swiss Webster mice [10],did not induce sensorimotor impairment
COc1ccc2c(c1)C(=O)N1CCC[C@H]1c1c(C(=O)NC3CC3)ncn1-2 [Compound 19],remaining at 1 h,[7]; microsomes,< 80%
same,loss at 1 h in mouse liver microsomes,[1],less than 20%
same,Toxicity in HEK293 (Kidney) LD50,HEK293 kidney cells,>200 µM
same,toxicity in HEK293 cells,HEK293 kidney cells,some toxicity
same,Toxicity in HEPG2 (Liver) LD50,HepG2 liver cells,>400 µM
same,Toxicity in BEAS 2B (Lung) LD50,[2],>400 µM
